Laboratory results: ChEMBL document CHEMBL1134525, “Novel N-(arylalkyl)indol-3-ylglyoxylylamides targeted as ligands of the benzodiazepine receptor: synthesis, biological evaluation, and molecular modeling analysis of the structure-activity relationships” (J Med Chem, 2001)
Values joined by “and” are separate entries in the source; they are usually repeats but may differ in a detail not shown here. Identical values can stand only once.

Legend:
[1] = target: GABA A receptor alpha-3/beta-2/gamma-2 (Rattus norvegicus) (UniProt P18508+P20236+P63138); test: (§1) Inhibition of [3H]flumazenil binding to rat alpha-3-beta-2-gamma-2 GABA-A receptor subunits expressed in HEK293 cells; format: cell-based
In short: (§2)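 Membranes came from HEK293 clonal lines expressing rat GABAA subtypes, grown in MEM/EBSS with 10% FCS, 2 mM glutamine and penicillin/streptomycin at 37 °C in 5% CO2. Membranes were homogenized and centrifuged (48 000 × g, 30 min, 4 °C) in 10 mM K-phosphate pH 7.4 and resuspended with 100 mM KCl. […] Nonspecific binding was defined with 10^-5 M diazepam. Results are the mean of three determinations.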

[2] = target: GABA-A receptor; anion channel; test: Inhibition of [3H]- flumazenil binding to benzodiazepine receptor in bovine brain membranes; format: cell membranes
In short: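 Bovine brain membranes were freeze-thawed, washed by suspension and centrifugation in 50 mM tris-citrate pH 7.4, then used for competition binding against [3H]flumazenil. Specific binding inhibition was first measured at a fixed 10 µM. Protein was measured by the Lowry method.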

[3] = target: GABA-A receptor; alpha-1/beta-2/gamma-2 (Rattus norvegicus, UniProt P18508+P62813+P63138); test: Inhibition of [3H]flumazenil binding to rat alpha-1-beta-2-gamma-2 GABA-A receptor subunits expressed in HEK293 cells; format: cell-based; in short: as §2
[4] = target: GABA A receptor alpha-5/beta-3/gamma-2 (Rattus norvegicus, UniProt P18508+P19969+P63079); test: Inhibition of [3H]flumazenil binding to rat alpha-5-beta-3-gamma-2 GABA-A receptor subunits expressed in HEK293 cells; format: cell-based; in short: as §2
[5] = Ratio of Ki with out GABA and with GABA
[6] = target: GABA A receptor alpha-3/beta-2/gamma-2 (Rattus norvegicus, UniProt P18508+P20236+P63138); test: as §1; format: cell-based; in short: as §2
[7] = target: T1, GABA-A receptor; anion channel (Bos taurus) (UniProt P10063+P08220+P20237+P08219+P10064+P22300); test: Inhibition of [3H]- flumazenil binding to benzodiazepine receptor in bovine brain membranes at a dose of 10 uM; format: cell membranes
In short: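 Bovine brain membranes were freeze-thawed, washed by suspension and centrifugation in 50 mM tris-citrate pH 7.4, then used for competition binding against [3H]flumazenil. Specific binding inhibition was first measured at a fixed 10 µM. […] Protein was measured by the Lowry method.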

[8] = target: T2, GABA A receptor alpha-5/beta-3/gamma-2 (Rattus norvegicus) (UniProt P18508+P19969+P63079); conditions: HEK293, 10 uM
[9] = target: T2, GABA A receptor alpha-5/beta-3/gamma-2 (Rattus norvegicus); test: Inhibition of [3H]flumazenil binding to rat alpha-5-beta-3-gamma-2 GABA-A receptor subunits expressed in HEK293 cells at 10 uM; format: cell-based; in short: as §2
[10] = target: T1, GABA-A receptor; anion channel (Bos taurus); test: Relative bindign to GABA-A receptor in the presence and absence of GABA (GABA shift), Ki(-GABA)/Ki(+GABA); format: protein-complex assay
In short: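 [3H]flumazenil displacement Ki was measured both with and without GABA, using exhaustively washed bovine brain membranes or HEK293 membranes expressing rat α1β2γ2, α3β2γ2 or α5β3γ2. GABA ratio = Ki(without GABA)/Ki(with GABA).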

Chain of GABA A receptor alpha-5/beta-3/gamma-2 (P18508 whole entry): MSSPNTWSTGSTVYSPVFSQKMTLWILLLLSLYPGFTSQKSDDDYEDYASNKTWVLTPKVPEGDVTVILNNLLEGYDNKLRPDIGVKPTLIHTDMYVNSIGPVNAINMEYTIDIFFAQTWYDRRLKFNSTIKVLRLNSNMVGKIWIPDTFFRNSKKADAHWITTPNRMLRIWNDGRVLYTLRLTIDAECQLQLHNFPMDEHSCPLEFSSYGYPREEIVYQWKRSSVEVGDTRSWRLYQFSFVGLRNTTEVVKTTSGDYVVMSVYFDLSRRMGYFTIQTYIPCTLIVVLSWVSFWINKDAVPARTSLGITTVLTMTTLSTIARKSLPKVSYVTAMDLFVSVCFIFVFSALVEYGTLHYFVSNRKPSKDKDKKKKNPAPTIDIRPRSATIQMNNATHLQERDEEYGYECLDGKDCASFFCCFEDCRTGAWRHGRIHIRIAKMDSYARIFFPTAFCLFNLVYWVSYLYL
Chain of GABA A receptor alpha-5/beta-3/gamma-2 (P19969 whole entry): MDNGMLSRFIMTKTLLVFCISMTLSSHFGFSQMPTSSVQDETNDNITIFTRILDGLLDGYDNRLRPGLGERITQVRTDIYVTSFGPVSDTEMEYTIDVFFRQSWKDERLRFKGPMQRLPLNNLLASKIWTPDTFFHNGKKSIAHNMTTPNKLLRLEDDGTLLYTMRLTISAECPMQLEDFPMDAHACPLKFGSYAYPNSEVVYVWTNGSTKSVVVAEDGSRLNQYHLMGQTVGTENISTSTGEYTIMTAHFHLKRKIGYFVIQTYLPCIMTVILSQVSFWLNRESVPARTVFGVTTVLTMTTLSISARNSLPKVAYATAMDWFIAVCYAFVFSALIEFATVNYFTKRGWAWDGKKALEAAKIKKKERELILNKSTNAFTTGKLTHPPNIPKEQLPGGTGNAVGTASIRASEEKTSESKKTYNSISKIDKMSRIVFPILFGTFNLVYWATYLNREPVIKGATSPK
Chain of GABA A receptor alpha-5/beta-3/gamma-2 (P63079 whole entry): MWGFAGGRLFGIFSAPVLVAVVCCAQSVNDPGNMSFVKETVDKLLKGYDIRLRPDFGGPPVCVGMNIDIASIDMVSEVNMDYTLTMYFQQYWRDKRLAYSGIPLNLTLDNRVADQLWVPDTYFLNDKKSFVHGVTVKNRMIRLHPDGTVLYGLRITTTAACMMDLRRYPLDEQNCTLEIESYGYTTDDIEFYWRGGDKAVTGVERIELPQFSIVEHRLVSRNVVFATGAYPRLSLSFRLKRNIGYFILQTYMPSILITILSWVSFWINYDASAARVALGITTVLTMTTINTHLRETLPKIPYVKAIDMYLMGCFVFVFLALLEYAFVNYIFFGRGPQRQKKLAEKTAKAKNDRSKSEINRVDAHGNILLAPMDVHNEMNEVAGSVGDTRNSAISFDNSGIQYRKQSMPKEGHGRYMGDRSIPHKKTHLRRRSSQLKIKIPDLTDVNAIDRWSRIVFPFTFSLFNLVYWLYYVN
Chain of GABA-A receptor; alpha-1/beta-2/gamma-2 (P18508 whole entry): as the sequence (P18508 whole entry) above
Chain of GABA-A receptor; alpha-1/beta-2/gamma-2 (P62813 whole entry): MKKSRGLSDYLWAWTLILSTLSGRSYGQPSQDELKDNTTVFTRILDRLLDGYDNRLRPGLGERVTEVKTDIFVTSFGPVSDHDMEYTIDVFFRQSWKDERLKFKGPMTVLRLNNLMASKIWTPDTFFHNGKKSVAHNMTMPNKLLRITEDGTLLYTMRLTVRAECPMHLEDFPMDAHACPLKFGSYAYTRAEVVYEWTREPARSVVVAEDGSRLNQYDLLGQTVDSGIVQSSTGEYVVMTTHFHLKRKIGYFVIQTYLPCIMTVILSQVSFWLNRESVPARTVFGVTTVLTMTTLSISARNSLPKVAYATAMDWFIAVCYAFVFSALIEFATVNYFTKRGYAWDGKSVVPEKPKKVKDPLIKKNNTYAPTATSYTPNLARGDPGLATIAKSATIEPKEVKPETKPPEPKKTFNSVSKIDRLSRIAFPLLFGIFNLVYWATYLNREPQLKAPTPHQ
Chain of GABA-A receptor; alpha-1/beta-2/gamma-2 (P63138 whole entry): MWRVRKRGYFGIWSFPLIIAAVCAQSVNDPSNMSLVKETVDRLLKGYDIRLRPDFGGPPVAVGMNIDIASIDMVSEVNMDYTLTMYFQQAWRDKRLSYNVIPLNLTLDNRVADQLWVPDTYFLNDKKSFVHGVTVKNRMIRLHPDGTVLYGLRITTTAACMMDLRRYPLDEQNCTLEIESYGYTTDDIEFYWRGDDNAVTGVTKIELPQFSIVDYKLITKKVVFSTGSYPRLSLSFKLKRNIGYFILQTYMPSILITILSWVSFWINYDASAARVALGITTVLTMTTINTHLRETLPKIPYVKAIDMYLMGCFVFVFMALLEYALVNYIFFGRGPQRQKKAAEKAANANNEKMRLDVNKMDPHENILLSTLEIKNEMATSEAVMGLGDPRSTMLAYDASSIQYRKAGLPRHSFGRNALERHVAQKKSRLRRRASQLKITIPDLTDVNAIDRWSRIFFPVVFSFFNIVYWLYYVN
Chain of GABA A receptor alpha-3/beta-2/gamma-2 (P18508 whole entry): as the sequence (P18508 whole entry) above
Chain of GABA A receptor alpha-3/beta-2/gamma-2 (P20236 whole entry): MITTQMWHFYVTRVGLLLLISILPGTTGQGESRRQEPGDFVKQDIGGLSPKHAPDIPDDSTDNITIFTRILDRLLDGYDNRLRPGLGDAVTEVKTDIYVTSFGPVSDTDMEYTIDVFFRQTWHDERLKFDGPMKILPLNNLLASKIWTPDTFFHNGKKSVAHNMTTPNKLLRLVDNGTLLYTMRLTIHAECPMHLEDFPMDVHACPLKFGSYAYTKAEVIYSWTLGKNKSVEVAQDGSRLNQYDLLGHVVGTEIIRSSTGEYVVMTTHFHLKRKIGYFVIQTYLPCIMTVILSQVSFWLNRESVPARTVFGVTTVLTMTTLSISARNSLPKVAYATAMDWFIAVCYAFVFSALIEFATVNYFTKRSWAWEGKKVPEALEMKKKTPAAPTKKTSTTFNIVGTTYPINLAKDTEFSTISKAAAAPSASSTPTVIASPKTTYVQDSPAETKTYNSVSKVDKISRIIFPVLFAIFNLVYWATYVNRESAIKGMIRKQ
Chain of GABA A receptor alpha-3/beta-2/gamma-2 (P63138 whole entry): as the sequence (P63138 whole entry) above

Structure (SMILES)	Ki [2]	inhibition [7]	further results
O=C(N[C@@H]1CCc2ccccc21)C(=O)c1c[nH]c2ccccc12	675 nM	–	inhibition [1]: 28%; Ki [3]: 225 nM; Ki [4]: 2160 nM
O=C(N[C@@H]1CCc2ccccc21)C(=O)c1c[nH]c2ccc(Cl)cc12	80 nM	–	–
O=C(NNc1ccc([N+](=O)[O-])cc1)C(=O)c1c[nH]c2ccccc12	–	–	Ratio [5]: 0.96 and 0.98 and 0.8; Ki [3]: 25 nM; Ki [6]: 40 nM; Ki [4]: 43 nM
COc1ccc(C(C)NC(=O)C(=O)c2c[nH]c3ccc(Cl)cc23)cc1OC (racemic)	153 nM	–	–
O=C(NNc1ccc([N+](=O)[O-])cc1)C(=O)c1c[nH]c2ccc(Cl)cc12	–	< 80%	–
C[C@@H](NC(=O)C(=O)c1c[nH]c2ccc(Cl)cc12)c1ccc([N+](=O)[O-])cc1	695 nM	–	–
O=C(NC(CO)c1ccccc1)C(=O)c1c[nH]c2ccccc12 (racemic)	–	< 80%	–
O=C(N[C@H]1CCc2ccccc21)C(=O)c1c[nH]c2ccc([N+](=O)[O-])cc12	–	< 80%	–
Cc1ccc(-c2nc3ccc(C)cn3c2CC(=O)N(C)C)cc1	–	–	inhibition [8]: 35%
COc1ccc(C(C)NC(=O)C(=O)c2c[nH]c3ccc(Cl)cc23)cc1 (racemic)	103 nM	–	–
COc1ccc(NNC(=O)C(=O)c2c[nH]c3ccc(Cl)cc23)cc1	–	< 80%	–
C[C@@H](NC(=O)C(=O)c1c[nH]c2ccccc12)c1ccccc1	1310 nM	–	inhibition [1]: 5%; Ki [3]: 1150 nM; Ki [4]: 5500 nM
O=C(C(=O)N1Cc2ccccc2C1)c1c[nH]c2ccccc12	123 nM	–	Ratio [5]: 1.06 and 1.1; Ki [3]: 224 nM; inhibition [9]: 43%; Ki [6]: 3200 nM
COc1ccc(NNC(=O)C(=O)c2c[nH]c3ccc([N+](=O)[O-])cc23)cc1	–	< 80%	–
N#CC(NC(=O)C(=O)c1c[nH]c2ccc([N+](=O)[O-])cc12)c1ccccc1 (racemic)	241 nM	–	–
COc1ccc(C(C)NC(=O)C(=O)c2c[nH]c3ccccc23)cc1 (racemic)	1170 nM	–	–
C[C@H](NC(=O)C(=O)c1c[nH]c2ccc(Cl)cc12)c1ccccc1	100 nM	–	–
Cc1ccc([C@H](C)NC(=O)C(=O)c2c[nH]c3ccccc23)cc1	–	< 80%	–
Cc1ccc([C@@H](C)NC(=O)C(=O)c2c[nH]c3ccc([N+](=O)[O-])cc23)cc1	34 nM	–	–
Cc1ccc([C@@H](C)NC(=O)C(=O)c2c[nH]c3ccccc23)cc1	1150 nM	–	–
C[C@@H](NC(=O)C(=O)c1c[nH]c2ccc([N+](=O)[O-])cc12)c1ccccc1	17 nM	–	Ki [3]: 14 nM; Ki [6]: 283 nM; Ki [4]: 239 nM

Structure (SMILES)	Ki [2]	inhibition [7]	further results
COc1ccc(CNC(=O)C(=O)c2c[nH]c3ccc(OC)cc23)cc1	494 nM	–	–
CCOC(=O)[C@H](C)NC(=O)C(=O)c1c[nH]c2ccc([N+](=O)[O-])cc12	1950 nM	–	–
O=C(NCc1ccc(Cl)cc1)C(=O)c1c[nH]c2ccc([N+](=O)[O-])cc12	–	< 80%	–
O=C(N[C@H]1CCc2ccccc21)C(=O)c1c[nH]c2ccccc12	–	< 80%	–
CCOC(=O)C(NC(=O)C(=O)c1c[nH]c2ccccc12)c1ccccc1 (racemic)	–	< 80%	–
CCOC(=O)[C@@H](C)NC(=O)C(=O)c1c[nH]c2ccc([N+](=O)[O-])cc12	45 nM	–	–
O=C(NC1Cc2ccccc2C1)C(=O)c1c[nH]c2ccc([N+](=O)[O-])cc12	–	< 80%	–
COc1ccc2[nH]cc(C(=O)C(=O)NNc3ccc([N+](=O)[O-])cc3)c2c1	–	< 80%	–
N#CC(NC(=O)C(=O)c1c[nH]c2ccccc12)c1ccccc1 (racemic)	–	< 80%	–
COc1ccc(NNC(=O)C(=O)c2c[nH]c3ccc(OC)cc23)cc1	–	< 80%	–
COc1ccc(C(C)NC(=O)C(=O)c2c[nH]c3ccc([N+](=O)[O-])cc23)cc1OC (racemic)	55 nM	–	–
O=C(NCc1ccc([N+](=O)[O-])cc1)C(=O)c1c[nH]c2ccc(Cl)cc12	1370 nM	–	–
O=C(C(=O)N1Cc2ccccc2C1)c1c[nH]c2ccc([N+](=O)[O-])cc12	–	< 80%	–
Cc1ccc([C@H](C)NC(=O)C(=O)c2c[nH]c3ccc(Cl)cc23)cc1	–	< 80%	–
C[C@H](NC(=O)C(=O)c1c[nH]c2ccc([N+](=O)[O-])cc12)c1ccccc1	–	< 80%	–
O=C(NC1Cc2ccccc2C1)C(=O)c1c[nH]c2ccccc12	–	< 80%	–
Cc1ccc([C@@H](C)NC(=O)C(=O)c2c[nH]c3ccc(Cl)cc23)cc1	105 nM	–	–
O=C(NCc1ccc(Cl)cc1)C(=O)c1c[nH]c2ccc(Cl)cc12	–	< 80%	–
C[C@@H](NC(=O)C(=O)c1c[nH]c2ccc(Cl)cc12)c1ccccc1	–	< 80%	–
C[C@H](NC(=O)C(=O)c1c[nH]c2ccc(Cl)cc12)c1ccc([N+](=O)[O-])cc1	–	< 80%	–
CCOC(=O)CNC(=O)C(=O)c1c[nH]c2ccc([N+](=O)[O-])cc12	2700 nM	–	–

Structure (SMILES)	Ki [2]	inhibition [7]	further results
CCOC(=O)C(NC(=O)C(=O)c1c[nH]c2ccc([N+](=O)[O-])cc12)c1ccccc1 (racemic)	–	< 80%	–
C[C@H](NC(=O)C(=O)c1c[nH]c2ccc([N+](=O)[O-])cc12)c1ccc([N+](=O)[O-])cc1	–	< 80%	–
C[C@@H](NC(=O)C(=O)c1c[nH]c2ccccc12)c1ccc([N+](=O)[O-])cc1	–	< 80%	–
O=C(NNc1ccc([N+](=O)[O-])cc1)C(=O)c1c[nH]c2ccc([N+](=O)[O-])cc12	–	< 80%	–
COc1ccc(C(C)NC(=O)C(=O)c2c[nH]c3ccccc23)cc1OC (racemic)	850 nM	–	–
O=C(NCc1ccc([N+](=O)[O-])cc1)C(=O)c1c[nH]c2ccccc12	21 nM	–	Ratio [5]: 0.9 and 0.91 and 0.73; Ki [3]: 16 nM; Ki [6]: 1600 nM; Ki [4]: 58 nM
O=C(N[C@H]1CCc2ccccc21)C(=O)c1c[nH]c2ccc(Cl)cc12	–	< 80%	–
COc1ccc(C(C)NC(=O)C(=O)c2c[nH]c3ccc([N+](=O)[O-])cc23)cc1 (racemic)	113 nM	–	–
O=C(NC1Cc2ccccc2C1)C(=O)c1c[nH]c2ccc(Cl)cc12	–	< 80%	–
C[C@@H](NC(=O)C(=O)c1c[nH]c2ccc([N+](=O)[O-])cc12)c1ccc([N+](=O)[O-])cc1	78 nM	–	–
O=C(NC(CO)c1ccccc1)C(=O)c1c[nH]c2ccc([N+](=O)[O-])cc12 (racemic)	–	< 80%	–
O=C(N[C@@H]1CCc2ccccc21)C(=O)c1c[nH]c2ccc([N+](=O)[O-])cc12	28 nM	–	Ratio [5]: 1.12 and 0.98; Ratio [10]: 1.13; Ki [3]: 9 nM; Ki [6]: 1960 nM; Ki [4]: 95 nM
COc1ccc2[nH]cc(C(=O)C(=O)NCc3ccc(Cl)cc3)c2c1	–	< 80%	–
O=C(C(=O)N1Cc2ccccc2C1)c1c[nH]c2ccc(Cl)cc12	–	< 80%	–
COc1ccc(CNC(=O)C(=O)c2c[nH]c3ccc([N+](=O)[O-])cc23)cc1	–	–	Ratio [5]: 1.11 and 0.96 and 0.9; Ki [3]: 42 nM; Ki [6]: 137 nM; Ki [4]: 126 nM
C[C@H](NC(=O)C(=O)c1c[nH]c2ccccc12)c1ccccc1	–	< 80%	–
C[C@H](NC(=O)C(=O)c1c[nH]c2ccccc12)c1ccc([N+](=O)[O-])cc1	–	< 80%	–
Cc1ccc([C@H](C)NC(=O)C(=O)c2c[nH]c3ccc([N+](=O)[O-])cc23)cc1	–	< 80%	–
O=C(NCc1ccc([N+](=O)[O-])cc1)C(=O)c1c[nH]c2ccc([N+](=O)[O-])cc12	620 nM	–	–
